# Calls of active or inactive are those of the source. The rule behind the calls is not given here.
# Assays:
# [1] = molecular target: T1, Gamma-aminobutyric acid receptor subunit alpha-5 (Homo sapiens, UniProt P18507+P31644+P47870); test: Binding affinity to GABAA alpha-5-beta-2-gamma-2 receptor
# T1 sequence (P31644 whole entry): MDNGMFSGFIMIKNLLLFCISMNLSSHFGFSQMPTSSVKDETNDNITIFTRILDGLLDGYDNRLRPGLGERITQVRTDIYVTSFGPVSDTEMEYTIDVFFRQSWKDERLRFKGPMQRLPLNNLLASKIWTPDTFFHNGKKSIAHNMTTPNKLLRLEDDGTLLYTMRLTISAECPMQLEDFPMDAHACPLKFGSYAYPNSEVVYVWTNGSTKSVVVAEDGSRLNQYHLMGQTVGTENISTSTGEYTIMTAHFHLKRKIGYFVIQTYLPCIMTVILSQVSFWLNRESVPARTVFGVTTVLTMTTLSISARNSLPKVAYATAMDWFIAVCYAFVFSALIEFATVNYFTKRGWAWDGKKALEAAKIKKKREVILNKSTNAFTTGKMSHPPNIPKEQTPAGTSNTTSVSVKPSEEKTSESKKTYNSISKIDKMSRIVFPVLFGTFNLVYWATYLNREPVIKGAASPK
# How it was run: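 Sf-9 insect cells infected with baculovirus carrying α5, β2 and γ2 subunits in equimolar ratio (2 MOI), harvested 60 h post-infection, then homogenized in 50 mM Tris-HCl pH 7.7. Incubated 90 min at 0 °C in triplicate; filtration and scintillation counting.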
# [2] = molecular target: T2, Gamma-aminobutyric acid receptor subunit alpha-1 (Homo sapiens, UniProt P14867+P18507+P47870); test: Binding affinity to GABAA alpha-1-beta-2-gamma-2 receptor
# T2 sequence (P14867 whole entry): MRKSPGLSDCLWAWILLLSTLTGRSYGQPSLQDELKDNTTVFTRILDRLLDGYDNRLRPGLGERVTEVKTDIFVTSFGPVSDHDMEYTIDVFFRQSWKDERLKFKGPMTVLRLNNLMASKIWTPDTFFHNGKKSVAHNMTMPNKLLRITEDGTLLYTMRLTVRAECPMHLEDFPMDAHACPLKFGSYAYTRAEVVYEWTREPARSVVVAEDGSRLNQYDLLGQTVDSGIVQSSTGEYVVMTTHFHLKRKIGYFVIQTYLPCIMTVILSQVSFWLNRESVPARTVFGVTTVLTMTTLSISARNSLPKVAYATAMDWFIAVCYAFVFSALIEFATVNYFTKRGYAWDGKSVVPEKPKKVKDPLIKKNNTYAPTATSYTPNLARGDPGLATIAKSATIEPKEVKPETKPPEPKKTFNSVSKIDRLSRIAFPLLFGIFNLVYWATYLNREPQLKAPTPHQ
# [3] = molecular target: T2, Gamma-aminobutyric acid receptor subunit alpha-1; test: Displacement of [3H]Ro15-4513 from GABAA alpha-1-beta-2-gamma-2 receptor expressed in Sf9 baculovirus system
# How it was run: (§1)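 Homogenates of Sf-9 cells infected 60 h earlier with baculoviruses for each of the three subunits (2 MOI, equimolar), in 50 mM Tris-HCl pH 7.7. Competition against 0.5–1.0 nM [3H]-Ro15-4513, with unlabeled ligand from 40 pM to 10 µM (ethanol below 0.1%). Incubated 90 min at 0 °C, in triplicate. Separated by rapid filtration and read by scintillation counting.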
# [4] = molecular target: T1, Gamma-aminobutyric acid receptor subunit alpha-5; test: Displacement of [3H]Ro15-4513 from GABAA alpha-5-beta-2-gamma-2 receptor expressed in Sf9 baculovirus system; how it was run: as §1
# [5] = molecular target: T3, GABA-A receptor; alpha-1/beta-3/gamma-2 (Homo sapiens, UniProt P14867+P18507+P28472); test: Binding affinity to GABAA alpha-1-beta-3-gamma-2 receptor; format: protein-complex assay
# T3 sequence (P14867 whole entry): T2 sequence (P14867 whole entry)
# T3 sequence (P18507 whole entry): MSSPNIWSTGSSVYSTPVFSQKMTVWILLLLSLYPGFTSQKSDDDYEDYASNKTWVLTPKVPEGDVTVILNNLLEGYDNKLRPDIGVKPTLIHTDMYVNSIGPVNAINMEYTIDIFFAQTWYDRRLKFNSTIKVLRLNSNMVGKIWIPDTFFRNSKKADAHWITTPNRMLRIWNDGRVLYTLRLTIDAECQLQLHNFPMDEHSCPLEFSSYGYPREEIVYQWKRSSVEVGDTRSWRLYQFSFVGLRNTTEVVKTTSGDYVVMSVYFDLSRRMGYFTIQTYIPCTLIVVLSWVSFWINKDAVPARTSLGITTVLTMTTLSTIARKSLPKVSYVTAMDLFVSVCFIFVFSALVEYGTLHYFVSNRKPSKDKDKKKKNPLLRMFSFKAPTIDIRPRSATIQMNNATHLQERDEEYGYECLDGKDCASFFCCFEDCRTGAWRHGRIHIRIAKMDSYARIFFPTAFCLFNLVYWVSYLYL
# T3 sequence (P28472 whole entry): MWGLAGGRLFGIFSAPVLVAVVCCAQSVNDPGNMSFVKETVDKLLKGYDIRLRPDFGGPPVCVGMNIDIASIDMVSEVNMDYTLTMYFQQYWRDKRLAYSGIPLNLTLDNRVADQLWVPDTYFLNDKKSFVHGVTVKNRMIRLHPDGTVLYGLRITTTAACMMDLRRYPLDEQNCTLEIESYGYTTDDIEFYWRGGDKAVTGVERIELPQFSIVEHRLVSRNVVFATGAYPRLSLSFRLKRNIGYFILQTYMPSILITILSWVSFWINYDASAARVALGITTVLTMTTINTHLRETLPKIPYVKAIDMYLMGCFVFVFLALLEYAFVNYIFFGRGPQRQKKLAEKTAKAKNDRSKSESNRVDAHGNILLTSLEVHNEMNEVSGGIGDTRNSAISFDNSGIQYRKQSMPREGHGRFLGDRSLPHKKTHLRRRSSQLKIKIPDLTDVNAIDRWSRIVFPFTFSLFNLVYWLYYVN
# [6] = molecular target: T4, GABA A receptor alpha-4/beta-3/gamma-2 (Homo sapiens, UniProt P18507+P28472+P48169); test: Binding affinity to GABAA alpha-4-beta-3-gamma-2 receptor; format: protein-complex assay
# T4 sequence (P48169 whole entry, one chain of several): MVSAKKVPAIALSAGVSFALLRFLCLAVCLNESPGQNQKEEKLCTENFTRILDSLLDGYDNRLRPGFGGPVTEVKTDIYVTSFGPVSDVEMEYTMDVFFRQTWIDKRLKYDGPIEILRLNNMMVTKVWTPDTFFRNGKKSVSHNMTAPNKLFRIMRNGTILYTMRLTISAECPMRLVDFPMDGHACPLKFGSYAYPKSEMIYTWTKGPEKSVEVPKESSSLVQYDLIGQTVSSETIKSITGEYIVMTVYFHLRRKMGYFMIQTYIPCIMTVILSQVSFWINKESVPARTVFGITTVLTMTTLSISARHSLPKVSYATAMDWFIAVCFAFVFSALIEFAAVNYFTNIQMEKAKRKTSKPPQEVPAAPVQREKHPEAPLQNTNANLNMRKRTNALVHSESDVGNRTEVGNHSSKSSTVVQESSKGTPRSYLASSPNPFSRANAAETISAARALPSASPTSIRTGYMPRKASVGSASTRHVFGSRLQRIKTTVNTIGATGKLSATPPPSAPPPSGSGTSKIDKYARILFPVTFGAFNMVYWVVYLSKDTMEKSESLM
# [7] = Selectivity for GABAA alpha-5-beta-3-gamma-2 receptor over GABAA alpha-6-beta-3-gamma-2 receptor
# [8] = tested on: Mus musculus; test: Anticonvulsant activity in C57BL/6J mouse assessed as inhibition of increase in excitatory tone in brain at 30 mg/kg, ip; format: functional, organism-based; parameters: dose 30 mg/kg
# [9] = molecular target: T4, GABA A receptor alpha-4/beta-3/gamma-2; test: Activity at GABAA alpha-4-beta-3-gamma-2 receptor expressed in Xenopus oocytes assessed as potentiation of GABA-induced chloride current at 1 uM; format: cell-based; conditions: Oocyte
# [10] = molecular target: T5, GABA-A receptor; alpha-6/beta-3/gamma-2 (Homo sapiens, UniProt P18507+P28472+Q16445); test: Binding affinity to GABAA alpha-6-beta-3-gamma-2 receptor; format: protein-complex assay
# T5 sequence (Q16445 whole entry, one chain of several): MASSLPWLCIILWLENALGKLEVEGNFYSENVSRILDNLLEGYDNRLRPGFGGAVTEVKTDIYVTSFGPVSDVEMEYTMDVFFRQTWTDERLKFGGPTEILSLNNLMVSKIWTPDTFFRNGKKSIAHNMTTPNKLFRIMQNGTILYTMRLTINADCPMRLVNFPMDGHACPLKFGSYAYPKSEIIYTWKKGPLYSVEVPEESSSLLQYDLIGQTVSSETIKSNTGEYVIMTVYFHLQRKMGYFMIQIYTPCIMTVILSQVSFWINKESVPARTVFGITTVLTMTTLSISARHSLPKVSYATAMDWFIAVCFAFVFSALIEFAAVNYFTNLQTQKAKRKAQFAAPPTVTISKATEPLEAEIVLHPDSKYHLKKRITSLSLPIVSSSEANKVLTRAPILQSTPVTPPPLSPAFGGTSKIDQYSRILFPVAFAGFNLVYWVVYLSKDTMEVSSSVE
# [11] = Selectivity for GABAA alpha-5-beta-3-gamma-2 receptor over GABAA alpha-3-beta-3-gamma-2 receptor
# [12] = Selectivity for GABAA alpha-5-beta-3-gamma-2 receptor over GABAA alpha-2-beta-3-gamma-2 receptor
# [13] = tested on: Mus musculus; test: Inhibition of scopolamine-induced impairment of contextual memory in C57BL/6J mouse at 10 mg/kg, ip after 24 hrs; format: functional, organism-based; parameters: dose 10 mg/kg
# How it was run: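 Male C57Bl/6 mice, 7–12 weeks old, given ip vehicle (0.9% saline with 2.5% encapsin), scopolamine 1.5 mg/kg, or scopolamine plus ligand. After 20 min: context exposure, then three 33 s tones (85 dB, 2.9 kHz), each ending with a 0.75 mA footshock. Freezing scored over 4 min in the same context 24 h later.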
# [14] = Selectivity for GABAA alpha-5-beta-3-gamma-2 receptor over GABAA alpha-1-beta-3-gamma-2 receptor
# [15] = Selectivity for GABAA alpha-5-beta-3-gamma-2 receptor over GABAA alpha-4-beta-3-gamma-2 receptor
# [16] = molecular target: GABA-A receptor; alpha-2/beta-3/gamma-2 (Homo sapiens) (UniProt P18507+P28472+P47869); test: Activity at GABAA alpha-2-beta-3-gamma-2 receptor expressed in Xenopus oocytes assessed as potentiation of GABA-induced chloride current at 1 uM; format: cell-based; conditions: Oocyte
# [17] = molecular target: T5, GABA-A receptor; alpha-6/beta-3/gamma-2; test: Activity at GABAA alpha-6-beta-3-gamma-2 receptor expressed in Xenopus oocytes assessed as potentiation of GABA-induced chloride current at 1 uM; format: cell-based; conditions: Oocyte
SMILES,Kd [1],Kd [2],Ki [5],also measured
CCOC(=O)c1ncn2c3ccc(C#C[Si](C)(C)C)cc3c(=O)n(C)c12,5 nM,121 nM,–,–
Nc1c(C(=O)c2ccc(Cl)cc2)sc2ccccc12,–,–,–,IC50 [3]: 1000 nM; IC50 [4]: 1000 nM
Cn1c(=O)c2cc(C#C[Si](C)(C)C)ccc2n2cnc(C(=O)OC(C)(C)C)c12,58 nM,197 nM,–,–
CCOC(=O)c1ncn2c1[C@@H]1CCN1C(=O)c1cc(C#C[Si](C)(C)C)ccc1-2,2.6 nM,83 nM,–,–
CSC1SC(C(=O)c2ccc(Cl)cc2)C2CC(C)(C)CC(=O)C12 (stereo unspecified),–,–,–,IC50 [3]: 580 nM; IC50 [4]: 210 nM
CCOc1cc2c(cn1)[nH]c1ccccc12,826 nM,1.2 nM,–,–
CCOC(=O)c1ncn2c1C1CCCN1C(=O)c1cc(C#C[Si](C)(C)C)ccc1-2 (stereo unspecified),4 nM,200 nM,–,–
Cn1c(=O)c2cc(Cl)ccc2n2cnc(CO)c12,–,–,> 300 nM,Ki [1]: > 300 nM
O=C1C2C=Nc3ccccc3C2=NN1c1ccc(Cl)cc1 (stereo unspecified) [CGS-9896],40 nM,0.3 nM,–,–
COCc1ncn2c1CN(C)C(=O)c1cc(Cl)ccc1-2,–,–,920 nM,Ki [6]: > 300 nM; Activity [7]: 20; Activity [8]: Active; Activity [9]: 4%; Ki [10]: 9000 nM; Selectivity Index [11]: 20; Selectivity ratio [12]: 20; Activity [13]: Active; Selectivity ratio [14]: 20; Activity [15]: 20; Activity [16]: 4%; Activity [17]: 4%
COc1ccc(-n2nc3c4ccccc4[nH]cc-3c2=O)cc1,5 nM,0.1 nM,–,–
CCCCCc1ncn2c3ccc(Cl)cc3c(=O)n(C)c12,–,–,2050 nM,Ki [1]: 369 nM
CCCOc1cc2c(cn1)[nH]c1ccccc12,591 nM,5 nM,–,–
CCOCc1ncn2c3ccc(Cl)cc3c(=O)n(C)c12,–,–,500 nM,Ki [1]: 83 nM
CC(=O)NC1N=C(c2ccccc2)c2ccccc2NC1=O (stereo unspecified),–,–,–,IC50 [3]: > 10000 nM; IC50 [4]: > 10000 nM
CC(C)(C)OC(=O)c1cc2c3ccccc3nc-2c[nH]1,111 nM,1 nM,–,–
CC(=O)c1ncn2c3ccc(Cl)cc3c(=O)n(C)c12,–,–,17500 nM,Ki [1]: 2610 nM

SMILES,Kd [1],Kd [2],Ki [5],also measured
Cn1c(=O)c2cc(Cl)ccc2n2cnc(C(=O)OC(C)(C)C)c12,–,–,17.3 nM,Ki [1]: 0.65 nM
Cn1c(=O)c2cc(Cl)ccc2n2cnc(CCl)c12,–,–,500 nM,Ki [1]: 500 nM
CCOC(=O)c1[nH]cc2nc3cc(OC)c(OC)cc3c-2c1CC,1 nM,8 nM,–,–
COC(=O)c1cc2c(cn1)[nH]c1ccccc12 [BETA-CCM],58 nM,1 nM,–,–
CCCCC(=O)c1ncn2c3ccc(Cl)cc3c(=O)n(C)c12,–,–,1580 nM,Ki [1]: 166 nM
C#Cc1ccc2c(c1)C(c1ccccc1)=NCC(=O)N2C,7 nM,76 nM,–,–
CSC1SC(C(=O)c2ccc(Cl)cc2)C2CCCC(=O)C12 (stereo unspecified),–,–,–,IC50 [3]: 580 nM; IC50 [4]: 550 nM
O=C1C2C=Nc3ccccc3C2=NN1c1ccccc1 (stereo unspecified) [CGS-8216],200 nM,8.3 nM,–,–
Cn1c(=O)c2cc(Cl)ccc2n2cnc(C(=O)OCC3CC3)c12,–,–,16.4 nM,Ki [1]: 9.8 nM
CCc1ncn2c3ccc(Cl)cc3c(=O)n(C)c12,–,–,408 nM,Ki [1]: 182 nM
CSC1SC(C(=O)c2cccc([N+](=O)[O-])c2)C2CC(C)(C)CC(=O)C12 (stereo unspecified),–,–,–,IC50 [3]: > 10000 nM; IC50 [4]: > 10000 nM
COCc1c(C(=O)OC(C)C)ncc2[nH]c3ccc(OCc4ccccc4)cc3c12 [ABECARNIL],8.4 nM,1 nM,–,–
CSc1nccc(-c2ccc(S(=O)(=O)Nc3ccc(Cl)cc3)s2)n1,–,–,–,IC50 [3]: 470 nM; IC50 [4]: > 10000 nM
Cc1nn(Cc2nc(-c3cccc([N+](=O)[O-])c3)cs2)c(C)c1Br,–,–,–,IC50 [3]: > 10000 nM; IC50 [4]: > 10000 nM
CN1C(=O)CN=C(c2ccccc2)c2ccccc21,–,–,–,IC50 [3]: > 10000 nM; IC50 [4]: > 10000 nM
CCOC(=O)c1cc2c(cn1)[nH]c1ccccc12,–,1 nM,–,–
